What all share (format): functional
Test [1] concerns Mus musculus. Nature of the test: In vitro effect on CF1 male mouse on Lipid content after 16 days at a dose of 60 (mg/kg)/day.
Test [2] deals with Mus musculus. Nature of the test: In vitro effect on CF1 male mouse on phosphatidate phosphohydrolase after 16 days at a dose of 40 (mg/kg)/day. The method in brief: (§1)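 CF1 male mice dosed ip daily for 16 days, drug suspended in 1% carboxymethylcellulose; liver taken as 10% homogenate in 0.25 M sucrose + 0.001 M EDTA. Phosphatidate phosphohydrolase measured as inorganic phosphate released from phosphatidic acid after 30 min, developed with ascorbic acid/ammonium molybdate, read at 820 nm. Expressed as % of 1% CMC vehicle control; N = 6.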

For test [3], the system named is Mus musculus. Briefly: In vitro effect on CF1 male mouse on phosphatidate phosphohydrolase after 16 days at a dose of 60 (mg/kg)/day. The method in brief: as §1
For test [4], the system named is Mus musculus. Briefly: Effect on phospholipids from CF1 male mice after 16 days at a dose of 10 (mg/kg/day). In short, it runs like this: (§2)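 Dosing was ip in CF₁ male mice (~25 g) for 16 days, with compound suspended in 1% carboxymethylcellulose. Liver was then taken and homogenised to 10% in 0.25 M sucrose with 0.001 M EDTA. Lipid was extracted from a 2 mL aliquot by the Folch and Bligh–Dyer methods and total mg of lipid was weighed. Cholesterol (Liebermann–Burchard), triglycerides (kit), neutral lipids and phospholipids were then measured; N = 6; reported as % of vehicle control.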

The test system of test [5] is Mus musculus. Nature of the test: Effect on triglycerides from CF1 male mice after 16 days at a dose of 40 (mg/kg/day). In short, it runs like this: as §2
For test [6], the system named is Mus musculus. Briefly: Effect on Serum cholesterol levels on Hyperlipidemic induced mice After 14 days dosing. In short, it runs like this:
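Mice fed atherogenic diet for 2 weeks to raise serum lipids, then given drug at 20 (mg/kg)/day ip for a further 2 weeks; serum cholesterol and triglyceride measured after the diet and after 14 days dosing; n = 6; compared with 1% CMC and diet-only controls; % control.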

Test [7] deals with Mus musculus. Nature of the test: In vitro effect on CF1 male mouse onAc-CoA carboxylase after 16 days at a dose of 20 (mg/kg)/day. As to conditions: in the assay text read “In vivo” for “In vitro”. The method in brief: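 Mice (CF1 males) given agent ip daily for 16 days in 1% carboxymethylcellulose; liver 10% homogenate in 0.25 M sucrose + 0.001 M EDTA. Acetyl-CoA carboxylase first polymerized 30 min at 37 °C, then incubated 30 min at 37 °C with sodium [14C]bicarbonate (41.0 mCi/mmol); incorporated label counted. Activity as % of vehicle control; N = 6.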

The subject of test [8] is Mus musculus. Nature of the test: In vitro effect on CF1 male mouse on HMGCoA reductase after 16 days at a dose of 20 (mg/kg)/day. In short, it runs like this: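 In vivo enzyme study. CF₁ male mice were dosed ip for 16 days in 1% CMC, and liver was homogenised to 10% in 0.25 M sucrose with 0.001 M EDTA. Enzymes assayed: acetyl-CoA synthetase as hydroxamate at 540 nm after 30 min at 37 °C; HMG CoA reductase with [1-¹⁴C]acetate in 9000g supernatant for 60 min at 37 °C; fatty acid synthetase with [2-¹⁴C]malonyl-CoA; acyltransferase with [³H]glycerol 3-phosphate and microsomes for 10 min; phosphatidate phosphohydrolase as released phosphate at 820 nm after 30 min. N = 6; reported as % control.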

The species named for test [9] is Mus musculus. Nature of the test: In vitro effect on CF1 male mouse on Ac-CoA carboxylase. The method in brief:
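In vitro test on 10% CF₁ male mouse liver homogenate (0.25 M sucrose, 0.001 M EDTA) with 2.5 μmol test drug. Assays: acetyl-CoA synthetase and citrate lyase as hydroxamate at 540 nm, 30 min, 37 °C; citrate exchange from [¹⁴C]citrate-loaded mitochondria after 10 min with drug; side-chain oxidation by ¹⁴CO₂ from [26-¹⁴C]cholesterol, 18 h, 37 °C; acetyl-CoA carboxylase by [¹⁴C]bicarbonate fixation after 30 min polymerization then 30 min at 37 °C.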

Test [10] relates to Rattus norvegicus. Nature of the test: Effect on very low density Triglycerides Holtzman rats after 14 days administration. In short, it runs like this:
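Holtzman male rats (~400 g) received drug at 20 (mg/kg)/day for 14 days. On day 14, blood was collected from the abdominal aorta and serum was separated by centrifugation at 3500 rpm. Lipid content of the lipoprotein fractions was then determined.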

Test [11] relates to Rattus norvegicus. Briefly: Effect on Chylomicrons of Phospholipids Holtzman rats after 14 days administration. The method in brief:
(§3)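 Holtzman male rats (~400 g) given drug at 20 (mg/kg)/day for 14 days; on day 14 blood taken from the abdominal aorta and serum separated by centrifugation at 3500 rpm; lipid and protein content of the lipoprotein fractions measured.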

The subject of test [12] is Rattus norvegicus. Nature of the test: Effect on Chylomicrons of neutral lipids Holtzman rats after 14 days administration. The method in brief:
as §3

Test [13] has as its system Rattus norvegicus. Nature of the test: Effect on Serum triglceride levels on Holtzman rats at a dose of 10 (mg/kg)/day after 14 days. The method in brief: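 Holtzman male rats (~200 g) dosed orally by intubation needle daily for 16 days, drug suspended in 1% carboxymethylcellulose; n = 6; vehicle control. Tail-vein serum cholesterol on days 9 and 16 by modified Liebermann–Burchard reaction; day-14 serum triglyceride by commercial kit; % control.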

For test [14], the system named is Rattus norvegicus. Briefly: Effect on cholesterol chylomicrons Holtzman rats after 14 days administration. In short, it runs like this:
as §3

Consider `CC(=O)c1ccccc1N1C(=O)c2ccccc2C1=O`, for which the Control came to 80% in [1]; 54% in test [2]; 98% in test [3]; 90% in test [4]; 91% in test [5]; 118% in test [6]. Also, the Control in test [7] came to 41%; in [8], 81%; in test [9], 35%; in test [10], 46%; in test [11] it was 171%; in test [12] it was 50%. Moreover, the Control in [13] amounted to 76%; in test [14], 64%.

Source of the values: ChEMBL document CHEMBL1122328, “Hypolipidemic activity of phthalimide derivatives. 2. N-phenylphthalimide and derivatives” (1983).
